Only some compounds are listed: those with a hit (about 3.7% of all), similar ones and a draw of the others.
Calpain2 inh: inhibitors of pig calpain II, primary screen, biochemical, fluorogenic peptide substrate, 1536-well. inhibition, % at 16 µM. purified calpain II, 30 min. 0.37% of 220,000 active;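 active = inhibition above about 50%, limit read from the data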
KCC2 mod: KCC2 cotransporter modulators, thallium flux, primary screen, cell-based, HEK293 KCC2, FluoZin-2 fluorescence, MLSMR; KCC2 cells, thallium flux FluoZin-2 fluorescence; B-score of Tl+ flux slope (higher = more flux/activation; lower = inhibition) at 10 µM; 2.2% of 190,000 active;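 active = thallium flux slope and its plate-corrected score both differing from the plate sample mean at a set confidence after two filtering rounds, in either direction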;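 also: slope of fluorescence scaled to starting intensity during 10 to 20 s after thallium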
ROMK primary: ROMK potassium channel modulators, primary screen, cell-based, thallium flux, MLSMR library. 2% of 130,000 active. B-score at 10 µM. Tet-inducible ROMK, thallium flux fluorescence; actives lie on both sides;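 active = signal ratio slope over the read window, or its plate-corrected B-score, at least 3 SD from the plate mean, either direction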;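 also: B-score of the F/F0 ratio slope over 7 to 12 s after thallium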
Target sequence (P48048 whole entry, looked up): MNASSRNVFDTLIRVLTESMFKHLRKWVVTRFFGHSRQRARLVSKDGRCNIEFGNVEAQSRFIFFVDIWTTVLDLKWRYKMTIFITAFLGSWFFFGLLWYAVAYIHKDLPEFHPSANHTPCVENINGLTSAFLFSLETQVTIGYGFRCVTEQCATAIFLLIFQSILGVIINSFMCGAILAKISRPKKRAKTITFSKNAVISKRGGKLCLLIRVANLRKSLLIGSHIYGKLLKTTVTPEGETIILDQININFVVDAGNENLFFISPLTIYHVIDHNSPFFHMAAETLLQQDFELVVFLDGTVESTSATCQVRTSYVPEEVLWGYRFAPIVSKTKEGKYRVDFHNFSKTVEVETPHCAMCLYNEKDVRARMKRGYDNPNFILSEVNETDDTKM
PKD1 kinase inh: inhibitors of human PKD1 kinase, biochemical, fluorescence polarization; Serine/threonine-protein kinase D1 (Homo sapiens), Q15139; PKD1 kinase fluorescence polarization assay; AID 797, 2007; inhibition, % (no concentration beside the values); 0.056% of 200,000 active; in the data active = inhibition above about 50%
Arbovirus anti: antivirals against arbovirus infection, primary screen, cell-based, full library, 10K replicate subset | AID 1251, 2008 | inhibition, % at 10 µM | 0.37% of 200,000 active | arbovirus infection cell-based antiviral screen; in the data active = inhibition above about 30%
MDM2 E3 inh: MDM2-luciferase reporter signal enhancers, primary screen, MDM2 E3 ligase inhibitor project, cell-based, luminescence, 1536-well; E3 ubiquitin-protein ligase Mdm2 (Homo sapiens), Q00987; cell-based MDM2 ubiquitination luciferase reporter, 2 h; 0 = plate control, 100 = twice control, blank-subtracted; signal enhancement, % at 5 µM; 0.11% of 210,000 active; AID 1230, 2008;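 active = signal enhancement of 30% or more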;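 also: luminescence tracks abundance of the self-degrading MDM2-luciferase fusion protein; higher signal means inhibition of MDM2 E3 ligase activity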
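test system = mammalian cells stably expressing self-ubiquitinating, self-degrading MDM2 E3–luciferase fusion | quantity = 2000 cells/well | incubation = cell settling 4 h, compound treatment 2 h, both 37 °C | signal = luminescence with SteadyLite reagent, 15 min at room temperature | evaluation = % enhancement relative to plate controls after blank subtraction | benchmarks = plate controls and plate blanks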
* marks the source's active call; other numbers are inactive results; i = inactive; . = no result given.

SMILES | Calpain2 inh | KCC2 mod | ROMK primary | PKD1 kinase inh | Arbovirus anti | MDM2 E3 inh
O=C(CS(=O)Cc1ccccc1Cl)Nc1ccccc1Cl (stereo unspecified) | 23.7 | -0.329 | 0.995 | -8.4 | -0.5 | -1.9
CC(NCc1ccc(N(C)C)cc1)C1CC2CCC1C2 (stereo unspecified) | 23.6 | . | -1.81 | -3.7 | 15.7 | -14.8
c1ccc(Oc2ccc(-c3ccnc4ncnn34)cc2)cc1 | 67.9* | -0.281 | 1.33 | -1.7 | 1.1 | -11.6
CC(C)(C)c1ccc(C(=O)NC(=S)Nc2nc3c(s2)CCCC3)cc1 | -3.1 | 12.4* | 0.95 | -9.6 | -3.4 | -30.4
CC(=O)Nc1ccc(S(=O)(=O)N2CCN=C2SCc2cccnc2)cc1 | -39.6 | -0.999 | . | -1.6 | 8.6 | 32.3*
CCC(C)(C(=O)NC1CCCC1)N(C(=O)c1cnccn1)c1c(C)n(C)n(-c2ccccc2)c1=O (stereo unspecified) | -9.3 | 0.0508 | . | -5.0 | 4.3 | -5.8
Cc1[nH]c(-c2ccccn2)nc(=S)c1Cl | -15.3 | 63.1* | 3.54* | . | . | 16.6
O=C(O)c1ccc(CSc2nc3ccc(NC(=O)c4ccccc4C(=O)O)cc3s2)cc1 | -54.6 | 0.626 | -0.0156 | -1.7 | 0.6 | -6.9
COc1ccc(/C=C2\C(=O)NC(=S)N2C(=O)c2ccc(F)cc2)cc1 | -84.8 | 3.41* | . | -10.8 | -0.5 | -12.0
C/C(=N\NC(=O)c1cc(Cl)ccc1O)c1ccc(Br)s1 | -11.7 | 15.2* | 0.493 | 0.4 | -15.2 | .
CCOc1ccccc1OCC(=O)NC1CCCCC1 | -41.0 | . | 0.0189 | -2.1 | -4.7 | -11.3
CCc1ccc(NC(=O)CNC(=O)c2cn(-c3ccccc3OC)c(=O)c3ccccc23)cc1 | -183.1 | -0.911 | -0.946 | -1.2 | 4.5 | -10.9
CSc1ccccc1C(=O)NCc1ccc(F)cc1 | -3.3 | 0.827 | -0.735 | 73.7* | -2.7 | -11.0
Cc1ccc(C)c(NC(=S)NNC(=O)c2csc3c2CCC(C)C3)c1 (stereo unspecified) | -39.8 | 21.3* | 1.51 | -2.9 | -17.2 | -2.3
CN(Cc1cccs1)C(=O)Cn1cnc2ccccc2c1=O | -6.2 | -0.0775 | -0.684 | 1.9 | 0.8 | 5.5
CCOc1ccc(C2c3[nH]c4ccccc4c3CCN2CCCn2cccn2)cc1 (stereo unspecified) | -40.8 | . | -1.26 | 2.2 | -8.7 | -2.3
Cc1cc(C)n2nc(C(=O)Nc3ccc(S(=O)(=O)N(C)C)cc3)nc2n1 | -0.3 | -0.0363 | . | . | . | -3.7
CCS(=O)(=O)c1nn2c(N)c(/C=C3/C=CC(=O)C(OC)=C3)c(=O)nc2s1 | 1.5 | -0.291 | 0.274 | -0.1 | -3.8 | -0.6
Cc1ccc(C)c(NC(=S)NNC(=O)c2csc3c2CCCC3)c1 | 24.7 | 78.6* | -0.734 | -1.3 | -24.1 | -23.2
O=c1c2ccccc2nc(SCc2cn3ccsc3n2)n1-c1ccccc1F | 51.6* | . | . | -8.5 | -5.1 | -1.4
COc1ccccc1C(=O)Nc1ccc(C(=O)c2ccccc2)cc1 | 66.8* | -0.39 | 0.355 | -3.2 | -16.9 | 3.7
Cc1cc(=O)[nH]c(SCC(=O)NN(c2ccccc2)c2ccccc2)n1 | 0.8 | -2.35 | . | . | . | -13.6
COc1cccc(OC)c1C(=O)NC(C)C12CC3CC(CC(C3)C1)C2 (stereo unspecified) | 21.1 | . | 0.00176 | 3.5 | 43.1* | -10.1
Cc1cc(C(=O)CN(Cc2ccc(F)cc2)S(=O)(=O)c2ccc3c(c2)OCCO3)c(C)n1C | 58.4* | -1.66 | -0.336 | -5.8 | 6.2 | -10.5
Cc1nn(-c2ccccc2)c(Cl)c1/C=N/Nc1ccc(Cl)c(C(=O)O)c1 | 9.2 | -1.17 | 0.561 | -5.2 | 88.7* | -81.9
O=C1NC(=S)S/C1=C\c1ccc(SCc2ccccc2)o1 | 39.1 | 29.1* | 1.19 | 4.8 | -2.0 | -11.5
O=C(c1cc(NC(=O)C23CC4CC(CC(C4)C2)C3)cc(NC(=O)C23CC4CC(CC(C4)C2)C3)c1)N1CCCCC1 | -139.1 | -0.408 | -0.627 | -4.8 | 22.2 | -6.4
Cc1onc(-c2c(Cl)cccc2Cl)c1COC(=O)c1ccc(Cl)cc1[N+](=O)[O-] | 16.8 | -0.0952 | . | . | . | -12.7
